System: not listed separately
Test: Cytotoxicity against human fibroblasts assessed as cell viability after 72 hrs by MTT assay relative to control
Type: cell-based, Fibroblast
Parameters: concentration or dose not given beside the values
Settings: read-out: Activity

Compound	viability at 72 h
COc1cc(OC)cc(/C(=C\c2cn(C(C)=O)c3ccc(OCc4ccccc4)cc23)C(=O)O)c1	85%
CC(=O)n1cc(/C=C(/C(=O)O)c2ccc(Cl)cc2)c2cc(OCc3ccccc3)ccc21	85%
COc1cccc(/C(=C\c2cn(C(C)=O)c3ccc(OCc4ccccc4)cc23)C(=O)O)c1	85%
COc1ccc(OC)c(/C(=C\c2cn(C(C)=O)c3ccc(OCc4ccccc4)cc23)C(=O)O)c1	85%
CC(=O)n1cc(/C=C(/C(=O)O)c2ccccc2)c2cc(OCc3ccccc3)ccc21	85%

System: LNCaP
Test: Cytotoxicity against human LNCAP cells assessed as cell viability after 72 hrs by MTT assay
Type: functional, cell-based
Settings: not given
Procedure, shortened: (§1)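 Cells were grown at 37 °C in humidified 5% CO2/95% air. DU145 and A549 were kept in DMEM with 10% FCS, glutamine and nonessential amino acids. LNCaP, KB and M14 were kept in RPMI with 10% FCS, and Caco2 in MEM with 10% FCS. For the MTT assay, 1 × 10^4 cells were seeded per well and preincubated 24 h, then treated 72 h (DMSO ≤0.1%). MTT (0.5% in PBS) was added 4 h before the end, formazan was dissolved in DMSO, and OD was read at 550 nm. Triplicates were run.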

Compound	IC50
COc1cc(OC)cc(/C(=C\c2cn(C(C)=O)c3ccc(OCc4ccccc4)cc23)C(=O)O)c1	26.1 µM
CC(=O)n1cc(/C=C(/C(=O)O)c2ccc(Cl)cc2)c2cc(OCc3ccccc3)ccc21	> 100 µM
COc1cccc(/C(=C\c2cn(C(C)=O)c3ccc(OCc4ccccc4)cc23)C(=O)O)c1	65.1 µM
COc1ccc(OC)c(/C(=C\c2cn(C(C)=O)c3ccc(OCc4ccccc4)cc23)C(=O)O)c1	44.1 µM
CC(=O)n1cc(/C=C(/C(=O)O)c2ccccc2)c2cc(OCc3ccccc3)ccc21	> 100 µM

System: DU-145
Test: Cytotoxicity against human DU145 cells assessed as cell viability after 72 hrs by MTT assay
Type: functional, cell-based
Settings: DU-145, 72 h
Procedure, shortened: as §1

Compound	IC50
COc1cc(OC)cc(/C(=C\c2cn(C(C)=O)c3ccc(OCc4ccccc4)cc23)C(=O)O)c1	0.88 µM
CC(=O)n1cc(/C=C(/C(=O)O)c2ccc(Cl)cc2)c2cc(OCc3ccccc3)ccc21	1.13 µM
COc1cccc(/C(=C\c2cn(C(C)=O)c3ccc(OCc4ccccc4)cc23)C(=O)O)c1	1.08 µM
COc1ccc(OC)c(/C(=C\c2cn(C(C)=O)c3ccc(OCc4ccccc4)cc23)C(=O)O)c1	0.83 µM
CC(=O)n1cc(/C=C(/C(=O)O)c2ccccc2)c2cc(OCc3ccccc3)ccc21	26.7 µM

System: KB
Test: Cytotoxicity against human KB cells assessed as cell viability after 72 hrs by MTT assay
Type: functional, cell-based
Settings: not given
Procedure, shortened: as §1

Compound	IC50
COc1cc(OC)cc(/C(=C\c2cn(C(C)=O)c3ccc(OCc4ccccc4)cc23)C(=O)O)c1	30.4 µM
CC(=O)n1cc(/C=C(/C(=O)O)c2ccc(Cl)cc2)c2cc(OCc3ccccc3)ccc21	> 100 µM
COc1cccc(/C(=C\c2cn(C(C)=O)c3ccc(OCc4ccccc4)cc23)C(=O)O)c1	> 100 µM
COc1ccc(OC)c(/C(=C\c2cn(C(C)=O)c3ccc(OCc4ccccc4)cc23)C(=O)O)c1	> 100 µM
CC(=O)n1cc(/C=C(/C(=O)O)c2ccccc2)c2cc(OCc3ccccc3)ccc21	55.5 µM

System: M14
Test: Cytotoxicity against human M14 cells assessed as cell viability after 72 hrs by MTT assay
Type: functional, cell-based
Settings: M14, 72 h
Procedure, shortened: as §1

Compound	IC50
COc1cc(OC)cc(/C(=C\c2cn(C(C)=O)c3ccc(OCc4ccccc4)cc23)C(=O)O)c1	94 µM
CC(=O)n1cc(/C=C(/C(=O)O)c2ccc(Cl)cc2)c2cc(OCc3ccccc3)ccc21	> 100 µM
COc1cccc(/C(=C\c2cn(C(C)=O)c3ccc(OCc4ccccc4)cc23)C(=O)O)c1	> 100 µM
COc1ccc(OC)c(/C(=C\c2cn(C(C)=O)c3ccc(OCc4ccccc4)cc23)C(=O)O)c1	87.1 µM
CC(=O)n1cc(/C=C(/C(=O)O)c2ccccc2)c2cc(OCc3ccccc3)ccc21	> 100 µM

System: A549
Test: Cytotoxicity against human A549 cells assessed as cell viability after 72 hrs by MTT assay
Type: functional, cell-based
Settings: A549, 72 h
Procedure, shortened: as §1

Compound	IC50
COc1cc(OC)cc(/C(=C\c2cn(C(C)=O)c3ccc(OCc4ccccc4)cc23)C(=O)O)c1	26 µM
CC(=O)n1cc(/C=C(/C(=O)O)c2ccc(Cl)cc2)c2cc(OCc3ccccc3)ccc21	52.3 µM
COc1cccc(/C(=C\c2cn(C(C)=O)c3ccc(OCc4ccccc4)cc23)C(=O)O)c1	45.2 µM
COc1ccc(OC)c(/C(=C\c2cn(C(C)=O)c3ccc(OCc4ccccc4)cc23)C(=O)O)c1	54.5 µM
CC(=O)n1cc(/C=C(/C(=O)O)c2ccccc2)c2cc(OCc3ccccc3)ccc21	57.5 µM
